# Test results: ChEMBL document CHEMBL1268908, “Design, synthesis, radiolabeling, and in vivo evaluation of carbon-11 labeled N-[2-[4-(3-cyanopyridin-2-yl)piperazin-1-yl]ethyl]-3-methoxybenzamide, a potential positron emission tomography tracer for the dopamine D(4) receptors” (J Med Chem, 2010)
# Assays:
# Type in all cases: ADME, organism-based, Macaca mulatta
# [1] = Biodistribution in rhesus monkey occipital lobe at 150.3 MBq, iv after 8.5 mins; details: in vivo
# Striatum [2] = experiment: Biodistribution in rhesus monkey striatum at 150.3 MBq, iv after 5.5 mins; details: in vivo
# Striatum [3] = experiment: Biodistribution in rhesus monkey striatum at 150.3 MBq, iv after 27 mins; details: in vivo, 0.45 h
# Striatum [4] = experiment: Biodistribution in rhesus monkey striatum at 150.3 MBq, iv after 2.25 mins; details: in vivo, 135 s
# [5] = Biodistribution in rhesus monkey retina at 150.3 MBq, iv after 7.5 mins; details: in vivo, 0.125 h
# [6] = Biodistribution in rhesus monkey retina at 150.3 MBq, iv after 11 mins; details: in vivo
# Hippocampus [7] = experiment: Biodistribution in rhesus monkey hippocampus at 150.3 MBq, iv after 37 mins; details: in vivo
# Outline: (§1)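 Male rhesus monkey under ketamine 10 mg/kg im, head fixed; 20 min 68Ge-68Ga transmission scan, then 90 min dynamic 3D PET (6×0.5, 7×1, 20×2, 8×5 min frames) after iv [11C]-labelled tracer in saline, specific radioactivity about 2.9 TBq/μmol at injection. Regions defined on T1-weighted MRI; uptake expressed as % injected dose per mL.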
# [8] = Biodistribution in rhesus monkey cerebellum at 150.3 MBq, iv after 2.75 mins; details: in vivo, 165 s
# Outline: (§2)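 Male rhesus monkey under ketamine (10 mg/kg im) with head fixation. After a 20 min 68Ge-68Ga transmission scan, the [11C]-labelled tracer in saline (pH 7.4) was injected iv, at 2.9 TBq/μmol specific radioactivity at injection. A dynamic 3D PET scan followed over 90 min (6×0.5, 7×1, 20×2, 8×5 min frames). Regions were defined on T1-weighted 1.5 T MRI, and uptake is given as %ID/mL.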
# [9] = Biodistribution in rhesus monkey cerebellum at 150.3 MBq, iv after 2.25 mins; details: in vivo, 135 s; outline: as §2
# [10] = Biodistribution in rhesus monkey entorhinal cortex at 150.3 MBq, iv after 15 mins; details: in vivo, 0.25 h
# Outline: (§3)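 Single male rhesus monkey anesthetized with ketamine 10 mg/kg im, head fixed. Attenuation correction by 20 min 68Ge-68Ga transmission scan. [11C]-tracer in saline (pH 7.4) given iv, specific radioactivity 2.9 TBq/μmol at injection. Dynamic 3D PET emission scan over 90 min in frames of 0.5 to 5 min. MRI T1 images used to define VOIs. Uptake expressed as […].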
# [11] = Biodistribution in rhesus monkey occipital lobe at 150.3 MBq, iv after 27 mins; details: in vivo, 0.45 h; outline: as §1
# [12] = Biodistribution in rhesus monkey cingulate cortex at 150.3 MBq, iv after 23 mins; details: in vivo; outline: as §2
# [13] = Biodistribution in rhesus monkey retina at 150.3 MBq, iv after 23 mins; details: in vivo
# [14] = Biodistribution in rhesus monkey cingulate cortex at 150.3 MBq, iv after 1.25 mins; details: in vivo, 75 s; outline: as §2
# Striatum [15] = experiment: Biodistribution in rhesus monkey striatum at 150.3 MBq, iv after 57.5 mins; details: in vivo
# [16] = Biodistribution in rhesus monkey cingulate cortex at 150.3 MBq, iv after 47 mins; details: in vivo; outline: as §2
# [17] = Biodistribution in rhesus monkey cingulate cortex at 150.3 MBq, iv after 7.5 mins; details: in vivo, 0.125 h; outline: as §3
# [18] = Biodistribution in rhesus monkey entorhinal cortex at 150.3 MBq, iv after 0.75 mins; details: in vivo, 45 s; outline: as §3
# [19] = Biodistribution in rhesus monkey retina at 150.3 MBq, iv after 6.5 mins; details: in vivo
# Hippocampus [20] = experiment: Biodistribution in rhesus monkey hippocampus at 150.3 MBq, iv after 62.5 mins; details: in vivo; outline: as §1
# [21] = Biodistribution in rhesus monkey cerebellum at 150.3 MBq, iv after 1.25 mins; details: in vivo, 75 s; outline: as §2
# Hippocampus [22] = experiment: Biodistribution in rhesus monkey hippocampus at 150.3 MBq, iv after 72.5 mins; details: in vivo; outline: as §1
# Striatum [23] = experiment: Biodistribution in rhesus monkey striatum at 150.3 MBq, iv after 1.25 mins; details: in vivo, 75 s
# Striatum [24] = experiment: Biodistribution in rhesus monkey striatum at 150.3 MBq, iv after 45 mins; details: in vivo, 0.75 h
# [25] = Biodistribution in rhesus monkey cerebellum at 150.3 MBq, iv after 37 mins; details: in vivo; outline: as §2
# Striatum [26] = experiment: Biodistribution in rhesus monkey striatum at 150.3 MBq, iv after 0.25 mins; details: in vivo, 15 s
# [27] = Biodistribution in rhesus monkey entorhinal cortex at 150.3 MBq, iv after 2.25 mins; details: in vivo, 135 s; outline: as §3
# [28] = Biodistribution in rhesus monkey cerebellum at 150.3 MBq, iv after 57.5 mins; details: in vivo; outline: as §2
# Striatum [29] = experiment: Biodistribution in rhesus monkey striatum at 150.3 MBq, iv after 21 mins; details: in vivo, 0.35 h
# [30] = Biodistribution in rhesus monkey retina at 150.3 MBq, iv after 15 mins; details: in vivo, 0.25 h
# Striatum [31] = experiment: Biodistribution in rhesus monkey striatum at 150.3 MBq, iv after 82.5 mins; details: in vivo, 1.375 h
# Hippocampus [32] = experiment: Biodistribution in rhesus monkey hippocampus at 150.3 MBq, iv after 31 mins; details: in vivo; outline: as §1
# [33] = Biodistribution in rhesus monkey cingulate cortex at 150.3 MBq, iv after 41 mins; details: in vivo; outline: as §2
# Striatum [34] = experiment: Biodistribution in rhesus monkey striatum at 150.3 MBq, iv after 52.5 mins; details: in vivo, 0.875 h
# [35] = Biodistribution in rhesus monkey entorhinal cortex at 150.3 MBq, iv after 35 mins; details: in vivo; outline: as §3
# Hippocampus [36] = experiment: Biodistribution in rhesus monkey hippocampus at 150.3 MBq, iv after 39 mins; details: in vivo, 0.65 h; outline: as §1
# [37] = Biodistribution in rhesus monkey occipital lobe at 150.3 MBq, iv after 1.25 mins; details: in vivo, 75 s; outline: as §1
# [38] = Biodistribution in rhesus monkey cingulate cortex at 150.3 MBq, iv after 19 mins; details: in vivo; outline: as §2
# [39] = Biodistribution in rhesus monkey cingulate cortex at 150.3 MBq, iv after 4.5 mins; details: in vivo, 0.075 h; outline: as §2
# [40] = Biodistribution in rhesus monkey occipital lobe at 150.3 MBq, iv after 67.5 mins; details: in vivo, 1.125 h
# Hippocampus [41] = experiment: Biodistribution in rhesus monkey hippocampus at 150.3 MBq, iv after 52.5 mins; details: in vivo, 0.875 h; outline: as §1
# [42] = Biodistribution in rhesus monkey retina at 150.3 MBq, iv after 77.5 mins; details: in vivo
# [43] = Biodistribution in rhesus monkey cerebellum at 150.3 MBq, iv after 47 mins; details: in vivo; outline: as §2
# Striatum [44] = experiment: Biodistribution in rhesus monkey striatum at 150.3 MBq, iv after 33 mins; details: in vivo, 0.55 h
# [45] = Biodistribution in rhesus monkey retina at 150.3 MBq, iv after 47 mins; details: in vivo
# [46] = Biodistribution in rhesus monkey occipital lobe at 150.3 MBq, iv after 31 mins; details: in vivo; outline: as §1
# [47] = Biodistribution in rhesus monkey cingulate cortex at 150.3 MBq, iv after 29 mins; details: in vivo; outline: as §2
# Hippocampus [48] = experiment: Biodistribution in rhesus monkey hippocampus at 150.3 MBq, iv after 29 mins; details: in vivo; outline: as §1
smiles,measurement,setting,value
[11CH3]Oc1cccc(C(=O)NCCN2CCN(c3ncccc3C#N)CC2)c1,Drug uptake,[1],25.53 kBq/ml
same,Drug uptake,Striatum [2],39.4 kBq/ml
same,Drug uptake,Striatum [3],16.63 kBq/ml
same,Drug uptake,Striatum [4],51.53 kBq/ml
same,Drug uptake,[5],43.92 kBq/ml
same,Drug uptake,[6],49.56 kBq/ml
same,Drug uptake,Hippocampus [7],12.43 kBq/ml
same,Drug uptake,[8],41.81 kBq/ml
same,Drug uptake,[9],44.35 kBq/ml
same,Drug uptake,[10],22.26 kBq/ml
same,Drug uptake,[11],14.42 kBq/ml
same,Drug uptake,[12],17.4 kBq/ml
same,Drug uptake,[13],54.68 kBq/ml
same,Drug uptake,[14],60.79 kBq/ml
same,Drug uptake,Striatum [15],9.776 kBq/ml
same,Drug uptake,[16],10.29 kBq/ml
same,Drug uptake,[17],32.75 kBq/ml
same,Drug uptake,[18],36.57 kBq/ml
same,Drug uptake,[19],44.54 kBq/ml
same,Drug uptake,Hippocampus [20],8.242 kBq/ml
same,Drug uptake,[21],51.01 kBq/ml
same,Drug uptake,Hippocampus [22],8.523 kBq/ml
same,Drug uptake,Striatum [23],60.2 kBq/ml
same,Drug uptake,Striatum [24],11.04 kBq/ml
same,Drug uptake,[25],11.56 kBq/ml
same,Drug uptake,Striatum [26],42.71 kBq/ml
same,Drug uptake,[27],40.15 kBq/ml
same,Drug uptake,[28],9.179 kBq/ml
same,Drug uptake,Striatum [29],18.62 kBq/ml
same,Drug uptake,[30],50.94 kBq/ml
same,Drug uptake,Striatum [31],8.324 kBq/ml
same,Drug uptake,Hippocampus [32],14.91 kBq/ml
same,Drug uptake,[33],10.93 kBq/ml
same,Drug uptake,Striatum [34],10.06 kBq/ml
same,Drug uptake,[35],11.33 kBq/ml
same,Drug uptake,Hippocampus [36],12.1253 kBq/ml
same,Drug uptake,[37],55.16 kBq/ml
same,Drug uptake,[38],18.84 kBq/ml
same,Drug uptake,[39],39.8367 kBq/ml
same,Drug uptake,[40],7.697 kBq/ml
same,Drug uptake,Hippocampus [41],9.565 kBq/ml
same,Drug uptake,[42],50.63 kBq/ml
same,Drug uptake,[43],10.15 kBq/ml
same,Drug uptake,Striatum [44],14.6624 kBq/ml
same,Drug uptake,[45],57.02 kBq/ml
same,Drug uptake,[46],12.89 kBq/ml
same,Drug uptake,[47],15.04 kBq/ml
same,Drug uptake,Hippocampus [48],16.7 kBq/ml
